This is an account of results in BindingDB's records for doi:10.1021/jm300280e (Radboud University Nijmegen Medical Centre, 2012).

The experiment has as its target Adenosine receptor A2a (Homo sapiens, UniProt P29274). Description: Displacement of [3H]ZM241385 from human AA2AR expressed in HEK293T cells after 2 hrs by liquid scintillation counter. The method in brief: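 Membranes of HEK293T cells stably expressing AA2AR (40 µg protein) incubated with 1.7 nM (final) [3H]ZM241385 in 50 mM Tris·HCl pH 7.4, 2 h at 25 °C with shaking. Nonspecific binding defined with 100 µM CGS21680. Filtered over GF/B, washed three times with ice-cold buffer. Compounds giving ≥50% inhibition at 10 µM went to concentration-response curves. pKi values, n=3 in duplicate.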
(Loss of bound radioactivity is the signal in a displacement assay; it reports binding, not function.)

For orientation: Ki means a measure of affinity in units of concentration, obtained from inhibition or displacement. Read a high Ki as weaker binding.

Adenosine receptor A2a, sequence (P29274 whole entry): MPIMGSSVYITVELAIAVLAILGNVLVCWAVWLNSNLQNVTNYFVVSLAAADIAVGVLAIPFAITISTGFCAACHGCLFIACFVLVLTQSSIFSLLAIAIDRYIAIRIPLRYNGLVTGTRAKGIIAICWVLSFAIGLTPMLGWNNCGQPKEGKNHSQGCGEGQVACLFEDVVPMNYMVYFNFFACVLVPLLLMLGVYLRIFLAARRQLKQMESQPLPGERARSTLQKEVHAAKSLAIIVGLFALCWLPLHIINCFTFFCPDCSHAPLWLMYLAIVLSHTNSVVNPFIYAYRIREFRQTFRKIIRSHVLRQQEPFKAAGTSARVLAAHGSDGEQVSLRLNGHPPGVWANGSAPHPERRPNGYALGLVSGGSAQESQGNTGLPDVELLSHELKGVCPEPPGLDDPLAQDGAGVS

The compound `COc1cc(CN=Nc2ncnc3sc4c(c23)CCCC4)ccc1O` registered an inhibition constant (Ki) of 5.01 µM.
In the case of `N#CC(N=Nc1ccc(S(N)(=O)=O)cc1)c1nc2ccccc2[nH]1` (configuration not stated) it was 5.01 µM.
